Test results taken from ChEMBL document CHEMBL1140366, “Novel P1 chain-extended HIV protease inhibitors possessing potent anti-HIV activity and remarkable inverse antiviral resistance profiles” (Bioorg Med Chem Lett, 2005).

Columns and labels:
[1] = tested on: Human immunodeficiency virus; assay: Inhibitory concentration against wild type Human immuno deficiency virus (HXB2) was determined in an MT-4 cell line; type: functional, organism-based; details: Human immunodeficiency virus 1, MT4
[2] = tested on: Human immunodeficiency virus; assay: Inhibitory concentration against protease inhibitor-resistant mutant Human immuno deficiency virus (D545701) was determined in an MT-4 cell line; details: Human immunodeficiency virus 1, MT4
[3] = tested on: Human immunodeficiency virus; assay: Inhibitory concentration against protease inhibitor-resistant mutant Human immuno deficiency virus (EP13) was determined in an MT-4 cell line; details: Human immunodeficiency virus 1, MT4
[4] = tested on: Rattus norvegicus; assay: Bioavailability in rats at 1.0 mg/kg iv dose; type: functional, organism-based
[5] = tested on: Canis lupus familiaris; assay: Clearance in dogs at 0.5 mg/kg dose; type: functional, organism-based; set-up: dose 0.5 mg/kg
[6] = tested on: Rattus norvegicus; assay: Half life in rat was determined at a dose 1.0 mg/kg; type: functional, organism-based; set-up: dose 1 mg/kg
[7] = tested on: Rattus norvegicus; assay: Clearance in rats at 1.0 mg/kg iv dose; type: functional, organism-based; set-up: dose 1 mg/kg
[8] = tested on: Canis lupus familiaris; assay: Bioavailability in dog at 0.5 mg/kg dose; type: functional, organism-based
[9] = tested on: Canis lupus familiaris; assay: Half life in dogs at 0.5 mg/kg iv dose; type: functional, organism-based; set-up: dose 0.5 mg/kg
[10] = tested on: Canis lupus familiaris; assay: Bioavailability in dog at 0.5 mg/kg dose co-administered with 4.0 mg/kg ritonavir; type: functional, organism-based
How it was run: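 Ritonavir-boosted bioavailability was calculated as the oral AUC with co-administered ritonavir divided by the IV AUC without ritonavir.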

[11] = tested on: Canis lupus familiaris; assay: Clearance in dogs at 0.5 mg/kg iv dose; type: functional, organism-based; set-up: dose 0.5 mg/kg
[12] = tested on: Rattus norvegicus; assay: Bioavailability of the compound in rat was determined; Dose at 1.0 mg/kg; type: functional, organism-based
[13] = tested on: Canis lupus familiaris; assay: Half life in dogs at 0.5 mg/kg iv dose co-administered with ritonavir 4.0 mg/kg; type: functional, organism-based

CC(C)(C)NC(=O)[C@@H]1CN(Cc2cccnc2)CCN1C[C@@H](O)C[C@@H](Cc1ccccc1)C(=O)N[C@H]1c2ccccc2C[C@H]1O [INDINAVIR]
IC50 [1]: 50 nM
IC50 [2]: 440 nM
IC50 [3]: 330 nM

CC(C)CN(C[C@@H](O)[C@H](Cc1ccc(OCCNC(=O)N(C)C)cc1)NC(=O)O[C@H]1CO[C@H]2OCC[C@H]21)S(=O)(=O)c1ccc2c(c1)OCO2
IC50 [1]: 37 nM
IC50 [2]: 11 nM
IC50 [3]: 9.1 nM

CC(C)CN(C[C@@H](O)[C@H](Cc1ccc(OCCNS(C)(=O)=O)cc1)NC(=O)O[C@H]1CO[C@H]2OCC[C@H]21)S(=O)(=O)c1ccc2c(c1)OCO2
IC50 [1]: 62 nM
IC50 [2]: 20 nM
IC50 [3]: 9.1 nM

CNC(=O)NCCCCOc1ccc(C[C@H](NC(=O)O[C@H]2CO[C@H]3OCC[C@H]32)[C@H](O)CN(CC(C)C)S(=O)(=O)c2ccc3c(c2)OCO3)cc1
IC50 [1]: 60 nM
IC50 [2]: 22 nM
IC50 [3]: 26 nM

CC(C)CN(C[C@@H](O)[C@H](Cc1ccc(OCCCNS(C)(=O)=O)cc1)NC(=O)O[C@H]1CO[C@H]2OCC[C@H]21)S(=O)(=O)c1ccc2c(c1)OCO2
IC50 [1]: 41 nM
IC50 [2]: 21 nM
IC50 [3]: 20 nM

COC(=O)NCCCCC(C)(C)CN(C[C@@H](O)[C@H](Cc1ccccc1)NC(=O)O[C@H]1CO[C@H]2OCC[C@H]21)S(=O)(=O)c1ccc2c(c1)OCO2
IC50 [1]: 2.2 nM
IC50 [2]: 15 nM
IC50 [3]: 19 nM

CC(C)CN(C[C@@H](O)[C@H](Cc1ccc(OCCN)cc1)NC(=O)O[C@H]1CO[C@H]2OCC[C@H]21)S(=O)(=O)c1ccc2c(c1)OCO2
IC50 [1]: 180 nM
IC50 [2]: 130 nM
IC50 [3]: 150 nM

CC(C)CN(C[C@@H](O)[C@H](Cc1ccc(OCCCNC(=O)N(C)C)cc1)NC(=O)O[C@H]1CO[C@H]2OCC[C@H]21)S(=O)(=O)c1ccc2c(c1)OCO2
IC50 [1]: 25 nM
IC50 [2]: 11 nM
IC50 [3]: 11 nM

CC(C)CN(C[C@@H](O)[C@H](Cc1ccc(OCCCCNC(=O)N(C)C)cc1)NC(=O)O[C@H]1CO[C@H]2OCC[C@H]21)S(=O)(=O)c1ccc2c(c1)OCO2
IC50 [1]: 65 nM
IC50 [2]: 32 nM
IC50 [3]: 22 nM

CC(C)CN(C[C@@H](O)[C@H](Cc1ccc(OCCCN)cc1)NC(=O)O[C@H]1CO[C@H]2OCC[C@H]21)S(=O)(=O)c1ccc2c(c1)OCO2
IC50 [1]: 67 nM
IC50 [2]: 65 nM
IC50 [3]: 50 nM

CC(C)CN(C[C@@H](O)[C@H](Cc1ccc(OCCCCNS(C)(=O)=O)cc1)NC(=O)O[C@H]1CO[C@H]2OCC[C@H]21)S(=O)(=O)c1ccc2c(c1)OCO2
IC50 [1]: 15 nM
IC50 [2]: 9.2 nM
IC50 [3]: 5.9 nM

Cc1cccc(C)c1OCC(=O)N[C@@H](Cc1ccccc1)[C@@H](O)C[C@H](Cc1ccccc1)NC(=O)[C@H](C(C)C)N1CCCNC1=O [LOPINAVIR]
IC50 [1]: 40 nM
IC50 [2]: > 1000 nM
IC50 [3]: 400 nM

COC(=O)N[C@H](C(=O)N[C@@H](Cc1ccccc1)[C@@H](O)CN(Cc1ccc(-c2ccccn2)cc1)NC(=O)[C@@H](NC(=O)OC)C(C)(C)C)C(C)(C)C [ATAZANAVIR]
IC50 [1]: 25 nM
IC50 [2]: 70 nM
IC50 [3]: 93 nM

CNC(=O)NCCOc1ccc(C[C@H](NC(=O)O[C@H]2CO[C@H]3OCC[C@H]32)[C@H](O)CN(CC(C)C)S(=O)(=O)c2ccc3c(c2)OCO3)cc1
IC50 [1]: 200 nM
IC50 [2]: 130 nM
IC50 [3]: 131 nM

COC(=O)NCCCOc1ccc(C[C@H](NC(=O)O[C@H]2CO[C@H]3OCC[C@H]32)[C@H](O)CN(CC(C)C)S(=O)(=O)c2ccc3c(c2)OCO3)cc1
IC50 [1]: 2.8 nM
bioavailability [4]: 3%
CL (mL.min-1.kg-1) [5]: 0.5
IC50 [2]: 7.1 nM
T1/2 [6]: 12 min
CL (mL.min-1.kg-1) [7]: 0.717
bioavailability [8]: 1%
T1/2 [9]: 66 min
IC50 [3]: 2.6 nM

CC(=O)NCCCCOc1ccc(C[C@H](NC(=O)O[C@H]2CO[C@H]3OCC[C@H]32)[C@H](O)CN(CC(C)C)S(=O)(=O)c2ccc3c(c2)OCO3)cc1
IC50 [1]: 39 nM
IC50 [2]: 16 nM
IC50 [3]: 13 nM

CC(=O)NCCCOc1ccc(C[C@H](NC(=O)O[C@H]2CO[C@H]3OCC[C@H]32)[C@H](O)CN(CC(C)C)S(=O)(=O)c2ccc3c(c2)OCO3)cc1
IC50 [1]: 57 nM
IC50 [2]: 20 nM
IC50 [3]: 18 nM

COC(=O)NCCCCOc1ccc(C[C@H](NC(=O)O[C@H]2CO[C@H]3OCC[C@H]32)[C@H](O)CN(CC(C)C)S(=O)(=O)c2ccc3c(c2)OCO3)cc1
IC50 [1]: 2.6 nM
IC50 [2]: 6.6 nM
IC50 [3]: 2.6 nM

CC(C)CN(C[C@@H](O)[C@H](Cc1ccc(OCCCCN)cc1)NC(=O)O[C@H]1CO[C@H]2OCC[C@H]21)S(=O)(=O)c1ccc2c(c1)OCO2
IC50 [1]: 15 nM
IC50 [2]: 28 nM
IC50 [3]: 14 nM

CC(=O)NCCOc1ccc(C[C@H](NC(=O)O[C@H]2CO[C@H]3OCC[C@H]32)[C@H](O)CN(CC(C)C)S(=O)(=O)c2ccc3c(c2)OCO3)cc1
IC50 [1]: 140 nM
IC50 [2]: 53 nM
IC50 [3]: 52 nM

CC(C)CN(C[C@@H](O)[C@H](Cc1ccccc1)NC(=O)O[C@H]1CCOC1)S(=O)(=O)c1ccc(N)cc1 [AMPRENAVIR]
IC50 [1]: 130 nM
IC50 [2]: > 1000 nM
IC50 [3]: 440 nM

Cc1c(O)cccc1C(=O)N[C@@H](CSc1ccccc1)[C@H](O)CN1C[C@H]2CCCC[C@H]2C[C@H]1C(=O)NC(C)(C)C [NELFINAVIR]
IC50 [1]: 320 nM
IC50 [2]: > 1000 nM
IC50 [3]: 450 nM

COC(=O)NCCOc1ccc(C[C@H](NC(=O)O[C@H]2CO[C@H]3OCC[C@H]32)[C@H](O)CN(CC(C)C)S(=O)(=O)c2ccc3c(c2)OCO3)cc1
IC50 [1]: 3 nM
IC50 [2]: 7.1 nM
bioavailability [10]: 33%
T1/2 [6]: 96 min
CL (mL.min-1.kg-1) [11]: 1.13
CL (mL.min-1.kg-1) [7]: 0.917
bioavailability [8]: 0%
IC50 [3]: 2.9 nM
bioavailability [12]: 1%
T1/2 [13]: 36 min

CNC(=O)NCCCOc1ccc(C[C@H](NC(=O)O[C@H]2CO[C@H]3OCC[C@H]32)[C@H](O)CN(CC(C)C)S(=O)(=O)c2ccc3c(c2)OCO3)cc1
IC50 [1]: 119 nM
IC50 [2]: 43 nM
IC50 [3]: 56 nM
